Source: ChEMBL document CHEMBL2331412, “Oxo-heterocyclic fused naphthalimides as antitumor agents: synthesis and biological evaluation” (Eur J Med Chem, 2013)
Activity calls are given as the source filed them. The calls are words filed in the database; no cut-off is given here.

How the values were obtained:
A549 = assay: Cytotoxicity against human A549 cells by SRB assay; format: functional, cell-based
P388 = assay: Cytotoxicity against mouse P388 cells by tetrazolium-formazan assay; format: functional, cell-based
[1] = Cytotoxicity against human LO2 cells by SRB assay; format: cell-based; conditions: L02
[2] = Binding affinity to Poly(dAdT).Poly(dAdT) (unknown origin)
Summary of the method: (§1)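 Fluorescence titration in 20 mM sodium phosphate pH 7.0 at 20 ± 1 °C. Compound held at 3 × 10^-6 M while polydeoxynucleotide was varied from 0 to 6.32 × 10^-5 M. Ka was obtained by nonlinear curve fitting of the data. The ratio line is the GC-polymer Ka divided by the AT-polymer Ka.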

DNA [3] = assay: Binding affinity to calf thymus DNA at 20 uM by circular dichroism analysis; format: nucleic-acid assay; conditions: Bos taurus
Summary of the method: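 Circular dichroism spectra of compound with calf thymus DNA in 20 mM Tris-HCl pH 7.5 containing 1% DMSO (v/v). Recorded in a 1 cm quartz cell over 240–300 nm.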

[4] = target: DNA topoisomerase 2-alpha (Homo sapiens) (UniProt P11388); assay: Inhibition of human topoisomerase 2a-mediated kinetoplast decatenation at 100 uM after 30 mins by agarose gel electrophoresis
Summary of the method: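 ATP-dependent kDNA decatenation by 1 unit human topo IIα. Incubated 30 min at 37 °C in 50 mM Tris-HCl pH 8, 150 mM NaCl, 10 mM MgCl2, 2 mM ATP and 0.5 mM DTT. Stopped with SDS, run on 0.8% agarose in TAE for 50 min at 120 V, stained with ethidium bromide and imaged under UV.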

[5] = Binding affinity to Poly(dGdC).Poly(dGdC) (unknown origin); summary of the method: as §1
DNA [6] = assay: Binding affinity to calf thymus DNA at 20 uM after 1 hr by fluorimetric analysis; format: nucleic-acid assay; conditions: Bos taurus; 10 uM; in the assay text read “at 10 uM” for “at 20 uM”
Summary of the method: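 Fluorescence quenching with increasing calf thymus DNA in 20 mM Tris-HCl pH 7.5 containing 1% DMSO (v/v). Mixtures were stirred for 1 h at 25 °C in the dark before each spectrum was recorded. Kb came from nonlinear fitting of fluorescence intensity against DNA concentration.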

Bos taurus [7] = organism: Bos taurus; assay: Inhibition of calf thymus topoisomerase 1-mediated pBR322 relaxation at 100 uM after 30 mins by agarose gel electrophoresis
Summary of the method: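 Topoisomerase I and compound were incubated 30 min at 37 °C in topo I buffer with 0.01% BSA. Reactions were stopped with SDS and loading dye, then run on 0.8% agarose in TAE for 35 min at 120 V, stained with ethidium bromide and imaged under UV.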

Bos taurus [8] = organism: Bos taurus; assay: Inhibition of calf thymus topoisomerase 1-mediated pBR322 relaxation at 200 uM after 30 mins by agarose gel electrophoresis
Summary of the method: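 Topoisomerase I and compound incubated 30 min at 37 °C in topoisomerase I buffer with 0.01% BSA. Reactions were stopped with 10% SDS and loading dye. Products were resolved on a 0.8% agarose gel in TAE for 35 min at 120 V, stained with ethidium bromide at room temperature and photographed under UV.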

[9] = Binding affinity to 5'TGGCGA3'/3'ACCGCT5' (unknown origin)
[10] = Binding affinity to 5'ATGCGCAT3'/3'TACGCGTA5' (unknown origin)
[11] = Binding affinity to 5'ACGCCT3'/3'TGCGGA5' (unknown origin)
[12] = Binding affinity to 5'ACGGCT3'/3'TGCCGA5'(unknown origin)
[13] = Binding affinity to 5'ACCCCT3'/3'TGGGGA5' (unknown origin)
[14] = Binding affinity to 5'ACCCGT3'/3'TGGGCA5' (unknown origin)
[15] = Binding affinity to 5'TGCGCA3'/3'ACGCGT5' (unknown origin)
[16] = Binding affinity to 5'ACCGGT3'/3'TGGCCA5' (unknown origin)
[17] = Selectivity ratio of Ka for Poly(dGdC).Poly(dGdC) (unknwon origin) to Ka for Poly(dAdT).Poly(dAdT) (unknown origin); summary of the method: as §1

Sequence of DNA topoisomerase 2-alpha (Homo sapiens) (P11388 whole entry): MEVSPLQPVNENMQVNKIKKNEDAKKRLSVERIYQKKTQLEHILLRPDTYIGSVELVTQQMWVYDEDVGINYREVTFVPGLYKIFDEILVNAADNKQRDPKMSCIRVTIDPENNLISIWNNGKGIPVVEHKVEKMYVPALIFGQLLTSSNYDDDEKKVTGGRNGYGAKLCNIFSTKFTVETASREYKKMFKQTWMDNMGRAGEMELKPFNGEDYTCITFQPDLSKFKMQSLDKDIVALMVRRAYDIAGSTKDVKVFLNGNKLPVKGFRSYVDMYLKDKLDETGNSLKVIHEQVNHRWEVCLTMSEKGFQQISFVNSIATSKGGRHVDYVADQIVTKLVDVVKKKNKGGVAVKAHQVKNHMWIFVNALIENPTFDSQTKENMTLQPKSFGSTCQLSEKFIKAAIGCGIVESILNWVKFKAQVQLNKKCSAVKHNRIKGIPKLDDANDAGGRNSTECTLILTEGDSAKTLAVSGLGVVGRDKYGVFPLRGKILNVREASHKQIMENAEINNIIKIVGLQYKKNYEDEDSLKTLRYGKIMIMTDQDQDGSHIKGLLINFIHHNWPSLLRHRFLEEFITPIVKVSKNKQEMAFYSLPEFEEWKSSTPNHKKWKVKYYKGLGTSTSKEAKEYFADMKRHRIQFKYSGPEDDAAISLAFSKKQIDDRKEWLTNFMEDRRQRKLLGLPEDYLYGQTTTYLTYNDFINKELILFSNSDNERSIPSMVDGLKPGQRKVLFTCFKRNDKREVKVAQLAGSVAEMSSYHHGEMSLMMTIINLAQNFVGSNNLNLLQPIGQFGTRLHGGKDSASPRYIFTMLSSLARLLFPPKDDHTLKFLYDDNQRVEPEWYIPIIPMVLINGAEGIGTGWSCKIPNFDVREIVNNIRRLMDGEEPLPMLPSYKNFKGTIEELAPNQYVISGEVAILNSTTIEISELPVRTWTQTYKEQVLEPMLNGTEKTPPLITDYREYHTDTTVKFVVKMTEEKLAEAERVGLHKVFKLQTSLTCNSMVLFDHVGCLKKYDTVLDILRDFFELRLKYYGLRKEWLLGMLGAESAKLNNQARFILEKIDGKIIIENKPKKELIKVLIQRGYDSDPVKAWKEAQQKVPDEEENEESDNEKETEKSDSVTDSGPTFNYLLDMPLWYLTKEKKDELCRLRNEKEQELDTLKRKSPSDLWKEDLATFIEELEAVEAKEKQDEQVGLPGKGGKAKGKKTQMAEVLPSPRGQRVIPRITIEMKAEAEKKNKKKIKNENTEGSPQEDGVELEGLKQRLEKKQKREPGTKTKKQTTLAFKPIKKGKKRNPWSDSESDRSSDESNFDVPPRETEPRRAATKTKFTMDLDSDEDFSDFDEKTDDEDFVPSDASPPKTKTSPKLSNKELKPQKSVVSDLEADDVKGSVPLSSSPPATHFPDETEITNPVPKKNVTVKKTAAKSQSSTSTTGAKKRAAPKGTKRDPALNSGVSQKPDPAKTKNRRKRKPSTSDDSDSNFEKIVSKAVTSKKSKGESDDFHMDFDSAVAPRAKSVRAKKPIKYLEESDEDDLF

SMILES: CCCCn1c(=O)c2ccc3oc4ccccc4c4ccc(c1=O)c2c34
- IC50 (A549): 5390 nM
- IC50 (P388): > 100000 nM
- IC50 [1]: > 100000 nM

SMILES: CN(C)CCN1C(=O)c2cccc3c2c(cc2c4ccccc4oc32)C1=O
- Ka [2]: 5 ×10⁶ /M
- Activity (DNA [3]): Active
- IC50 (A549): 360 nM
- IC50 (P388): 650 nM
- Inhibition (qualitative) [4]: Active
- Ka [5]: 6.36 ×10⁶ /M
- IC50 [1]: 5000 nM
- Ka (DNA [6]): 2.89 ×10⁵ /M
- Topoisomerase 1 relaxation inhibition (qualitative) (Bos taurus [7]): Active

SMILES: CCCCN1C(=O)c2cccc3c2c(cc2c4ccccc4sc32)C1=O
- IC50 (A549): 1350 nM
- IC50 (P388): 740 nM

SMILES: CC[C@@]1(O)C(=O)OCc2c1cc1n(c2=O)Cc2cc3ccccc3nc2-1
- inhibition (Bos taurus [8]): Active

SMILES: CCCCn1c(=O)c2ccc3sc4ccccc4c4ccc(c1=O)c2c34
- IC50 (A549): 870 nM
- IC50 (P388): 1200 nM

SMILES: O=c1c2ccc3oc4ccccc4c4ccc(c(=O)n1CCN1CCNCC1)c2c34
- IC50 (A549): 29000 nM
- IC50 (P388): 4520 nM
- IC50 [1]: 11500 nM

SMILES: CN(C)CCn1c(=O)c2ccc3oc4ccccc4c4ccc(c1=O)c2c34
- Ka [9]: 8.4 ×10⁴ /M
- Ka [2]: 1.32 ×10⁵ /M
- Ka [10]: 8 ×10⁴ /M
- Activity (DNA [3]): Active
- Ka [11]: 6.9 ×10³ /M
- Ka [12]: 5.9 ×10³ /M
- IC50 (A549): 610 nM
- Ka [13]: 1.72 ×10⁵ /M
- IC50 (P388): 1110 nM
- Inhibition (qualitative) [4]: Active
- Ka [5]: 6.89 ×10⁵ /M
- IC50 [1]: 4100 nM
- Ka (DNA [6]): 1.45 ×10⁵ /M
- Ka [14]: 1.2 ×10⁴ /M
- Topoisomerase 1 relaxation inhibition (qualitative) (Bos taurus [7]): Active
- Ka [15]: 1.28 ×10⁵ /M
- Ka [16]: 1.12 ×10⁵ /M

SMILES: Cc1ccc(-c2nc3cc4c5c(cccc5c3o2)C(=O)N(CCN(C)C)C4=O)cc1
- IC50 (A549): 34700 nM
- IC50 (P388): 19300 nM
- IC50 [1]: 6700 nM

SMILES: CN(C)CCCn1c(=O)c2ccc3sc4ccccc4c4ccc(c1=O)c2c34
- IC50 (A549): 190 nM
- IC50 (P388): 630 nM

SMILES: CN(C)CCCN1C(=O)c2cccc3c2c(cc2c4ccccc4sc32)C1=O
- IC50 (A549): 250 nM
- IC50 (P388): 320 nM

SMILES: CCCCN1C(=O)c2cccc3c2c(cc2c4ccccc4oc32)C1=O
- IC50 (A549): 1400 nM
- IC50 (P388): > 100000 nM
- IC50 [1]: > 100000 nM

SMILES: CN(C)CCN1C(=O)c2cccc3c2c(cc2nc(-c4ccc([N+](=O)[O-])cc4)oc23)C1=O
- IC50 (A549): 17800 nM
- IC50 (P388): 100000 nM
- IC50 [1]: > 100000 nM

SMILES: COc1ccc(-c2nc3cc4c5c(cccc5c3s2)C(=O)N(CCN(C)C)C4=O)cc1
- IC50 (A549): 16 nM
- IC50 (P388): 430 nM

SMILES: CN(C)CCN1C(=O)c2cccc3c2c(cc2nc(-c4ccccc4)sc23)C1=O
- IC50 (A549): 85 nM
- IC50 (P388): 660 nM

SMILES: CN(C)CCN1C(=O)c2cccc3c2c(cc2nc(-c4ccc(Cl)cc4)oc23)C1=O
- IC50 (A549): 72400 nM
- IC50 (P388): 20100 nM
- IC50 [1]: > 100000 nM

SMILES: CN(C)CCN1C(=O)c2cccc3cc(N)cc(c23)C1=O [AMONAFIDE]
- Inhibition (qualitative) [4]: Active
- IC50 [1]: 5000 nM

SMILES: CN(C)CCCn1c(=O)c2ccc3oc4ccccc4c4ccc(c1=O)c2c34
- IC50 (A549): 98300 nM
- IC50 (P388): 3500 nM
- IC50 [1]: 10300 nM

SMILES: CN(C)CCN1C(=O)c2cccc3c2c(cc2c4ccccc4sc32)C1=O
- Ka [2]: 8 ×10⁶ /M
- Activity (DNA [3]): Active
- Inhibition (qualitative) [4]: Active
- Ka [5]: 7.6 ×10⁷ /M
- IC50 [1]: 900 nM
- Ka (DNA [6]): 1.1 ×10⁵ /M
- Topoisomerase 1 relaxation inhibition (qualitative) (Bos taurus [7]): Active
- Selectivity ratio [17]: 10

SMILES: CN(C)CCn1c(=O)c2ccc3sc4ccccc4c4ccc(c1=O)c2c34
- Ka [9]: 2.13 ×10⁵ /M
- Ka [2]: 4.48 ×10⁵ /M
- Ka [10]: 4.76 ×10⁵ /M
- Activity (DNA [3]): Active
- Ka [11]: 1.92 ×10⁵ /M
- Ka [12]: 3 ×10⁴ /M
- Ka [13]: 1.89 ×10⁵ /M
- Inhibition (qualitative) [4]: Active
- Ka [5]: 4.76 ×10⁶ /M
- IC50 [1]: 4100 nM
- Ka (DNA [6]): 9.7 ×10⁴ /M
- Ka [14]: 9.09 ×10⁵ /M
- Topoisomerase 1 relaxation inhibition (qualitative) (Bos taurus [7]): Active
- Selectivity ratio [17]: 10
- Ka [15]: 3.33 ×10⁶ /M
- Ka [16]: 4 ×10⁵ /M

SMILES: COc1ccccc1-c1nc2cc3c4c(cccc4c2o1)C(=O)N(CCN(C)C)C3=O
- IC50 (A549): 890 nM
- IC50 (P388): 1300 nM
- IC50 [1]: 1900 nM

SMILES: COc1ccc(-c2nc3cc4c5c(cccc5c3o2)C(=O)N(CCN(C)C)C4=O)cc1
- IC50 (A549): 6600 nM
- IC50 (P388): 1290 nM
- IC50 [1]: 3400 nM

SMILES: COc1cc([C@@H]2c3cc4c(cc3[C@@H](O[C@@H]3O[C@@H]5CO[C@@H](C)O[C@H]5[C@H](O)[C@H]3O)[C@H]3COC(=O)[C@H]23)OCO4)cc(OC)c1O
- Inhibition (qualitative) [4]: Active
- Topoisomerase 1 relaxation inhibition (qualitative) (Bos taurus [7]): Active

SMILES: CN(C)CCN1C(=O)c2cccc3c2c(cc2nc(-c4ccccc4)oc23)C1=O
- IC50 (A549): 530 nM
- IC50 (P388): 2500 nM
- IC50 [1]: 3000 nM

SMILES: O=C1c2cccc3c2c(cc2c4ccccc4sc32)C(=O)N1CCN1CCNCC1
- IC50 (A549): 11800 nM
- IC50 (P388): 72400 nM

SMILES: CN(C)CCCN1C(=O)c2cccc3c2c(cc2c4ccccc4oc32)C1=O
- IC50 (A549): 740 nM
- IC50 (P388): 170 nM
- IC50 [1]: 6600 nM

SMILES: O=c1c2ccc3sc4ccccc4c4ccc(c(=O)n1CCN1CCNCC1)c2c34
- IC50 (A549): 100000 nM
- IC50 (P388): > 100000 nM

SMILES: Cc1ccc(-c2nc3cc4c5c(cccc5c3s2)C(=O)N(CCN(C)C)C4=O)cc1
- IC50 (A549): 420 nM
- IC50 (P388): 620 nM
